# Screening data: PubChem BioAssay, The Scripps Research Institute Molecular Screening Center
# An excerpt weighted towards active compounds, which were near 3.1% of everything screened.
# GPR7 antag: antagonists of human GPR7 (neuropeptides B/W receptor 1) | P48145 | inhibition, % at 4.4 µM | GPR7-expressing cells, fluorescence antagonist assay | actives 1.1% (n = 290,000) | AID 1861; in the data active = inhibition above about 16%, passing the limit was not always enough;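 also: cells stimulated with the agonist NPW; 0% = agonist with vehicle and 100% = vehicle without agonist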
# OX1R antag-1: blocks the human orexin 1 receptor; actives 0.43% (n = 330,000); inhibition, % at 5 µM; AID 434989; CHO/OX1R cells, Fluo-8 calcium fluorescence, orexin A; O43613;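 active = inhibition above its plate's threshold, mean inhibition of all tested compounds on the plate plus 3 SD, cut at about 37% in these data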;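 also: 0% = orexin A challenge wells and 100% = SB-334867-A antagonist wells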
# Target sequence (O43613 whole entry, looked up): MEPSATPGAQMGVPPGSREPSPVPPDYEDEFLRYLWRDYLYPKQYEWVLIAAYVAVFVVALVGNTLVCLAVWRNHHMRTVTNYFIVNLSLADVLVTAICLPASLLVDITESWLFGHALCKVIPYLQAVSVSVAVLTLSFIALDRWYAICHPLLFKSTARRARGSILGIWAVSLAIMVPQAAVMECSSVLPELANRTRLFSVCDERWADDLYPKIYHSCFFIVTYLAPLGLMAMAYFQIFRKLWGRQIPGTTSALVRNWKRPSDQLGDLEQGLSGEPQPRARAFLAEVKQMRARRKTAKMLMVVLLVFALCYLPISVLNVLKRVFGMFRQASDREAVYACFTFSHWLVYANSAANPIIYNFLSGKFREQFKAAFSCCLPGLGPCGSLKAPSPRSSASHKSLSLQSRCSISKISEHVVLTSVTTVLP
# OX1R antag-2: OX1R (human) antagonism. O43613. actives 1.8% (n = 330,000). OX1R-expressing cells, FRET antagonist read-out. inhibition, % at 6.6 µM; in the data active = inhibition mostly above about 38%, no sharp cut-off; inactive = mostly below about 40%;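 also: 0% = agonist challenge alone and 100% = reference antagonist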
# GalR3 antag: blocks the human galanin receptor 3; O60755; HEK293 GalR3-CNG cAMP membrane potential fluorescence; galR3 body fused to GalR1 C-terminus; inhibition, % at 3 µM; actives 0.44% (n = 360,000); AID 651719;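 active = inhibition above the screen-wide average plus 3 SD, cut at about 13% in these data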;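 also: forskolin and galanin both at EC90 stimulate the cells; cAMP rise reported by CNG channel membrane potential dye signal; 0% = forskolin plus galanin with DMSO and 100% = forskolin alone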
# CHO parental Ca: counter-screen: ATP calcium response change in parental CHO cells | parental CHO-K1, ATP-induced calcium, Fluo-8 fluorescence | inhibition, % at 5.6 µM | actives 0.63% (n = 330,000) | AID 463079;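 active = inhibition above that plate's mean sample inhibition plus 3 SD, cut at about 26% in these data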;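 also: 0% = ATP-challenged DMSO wells and 100% = DMSO wells without ATP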
#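 Material: parental CHO cells / Compound: single nominal dose of 5.6 µM per compound / Signal: Fluo-8 fluorescence / Replicates: singlicate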
# GPR7 antag conf: confirmation of human GPR7 antagonists | inhibition, % at 4.4 µM | AID 1952 | actives 52% (n = 2,400) | GPR7-expressing cells, calcium fluorescence antagonist mode | shares compounds with GPR7 antag; in the data active = inhibition above about 24%;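 also: stimulated with the GPR7 agonist NPW; 0% = agonist plus vehicle and 100% = vehicle alone without agonist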
# MCHR1 antag: MCHR1 (human) antagonism in GPR7 counter-screen. inhibition, % at 4.4 µM. actives 62% (n = 2,400). shares compounds with GPR7 antag. MCHR1-expressing cells, fluorescence antagonist assay. AID 2148; in the data active = inhibition above about 22%;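 also: 0% = vehicle with agonist and 100% = vehicle without agonist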
# * hit, by the source's call; · = no result shown.
SMILES,GPR7 antag,OX1R antag-1,OX1R antag-2,GalR3 antag,CHO parental Ca,GPR7 antag conf,MCHR1 antag
COC(=O)c1cc2c([nH]c3ccccc32)c(C)n1,3,·,·,·,·,·,·
O=C(COC(=O)/C=C/c1cnc2ccccc2n1)NCC(F)(F)F,-6,-14,24,-1,-15,·,·
CC1(C)CC2(CCCN(CC(O)(c3ccccc3)c3ccccc3)C2)CCO1 (stereo not drawn),9,-38,7,-8,-22,·,·
COc1cc(CN2C[C@@H](CO)O[C@@H](n3cnc4c(N5CCN(C)CC5)ncnc43)C2)cc(OC)c1OC,·,·,·,-1,·,·,·
CC(=O)Nc1ccc(S(=O)(=O)NCc2nc(-c3cccc(C)c3)no2)cc1,24*,13,16,-4,-8,0,0
COC(=O)[C@@H](Cc1ccccc1)NC(=O)[C@H]1O[C@@H](n2cnc3c(=O)[nH]c(N)nc32)[C@H](O)[C@@H]1O,·,·,·,-5,·,·,·
CC(=O)c1sc(Nc2cccc3ccccc23)nc1C,·,-28,14,-6,-10,·,·
O=C(Nc1ccc(OC(F)(F)F)cc1)Nc1cccnc1,22*,12,30,-2,21,4,30*
CCCCNC(=S)N(Cc1ccco1)Cc1cc2cc3c(cc2[nH]c1=O)OCCO3,-3,-31,17,-2,-14,·,·
O=P(c1ccccc1)(c1ccccc1)C1CCCO1 (stereo not drawn),42*,3,9,-2,-5,-5,-11
CC(C)c1ccc(NC(=O)C(c2ccc3c(c2)OCO3)N2CCCCC2)cc1 (stereo not drawn),24*,-38,2,1,-5,14,40*
CCCCCCCCN1C(=O)[C@H](CC(=O)NCCC(C)C)C[C@@]2(C(=O)OC)CCCCC=C12,·,·,·,-6,·,·,·
O=C(O)c1ccc2c(c1)SC1=NS(=O)(=O)CCN12,4,10,7,3,10,·,·
COc1ccccc1CNc1nc(Nc2ccc(C)cc2C)c2sccc2n1,·,·,·,-11,·,·,·
CC(C)(C)C(=O)c1c(N)[nH]c(C(=O)c2ccccc2)c1-c1cc2ccccc2nc1Cl,·,·,·,0,·,·,·
CCCNc1nc2c(c(=O)n(C)c(=O)n2C)n1CCc1ccccc1,-13,2,8,-9,-12,·,·
CCOC(=O)c1c(C)[nH]c(C(=O)OCC(=O)NCc2ccco2)c1C,·,·,·,-7,·,·,·
N#CC1=C(N)Oc2cc(N)ccc2C1c1ccc(F)cc1F (stereo not drawn),34*,11,22,-10,1,9,21
CCn1c(SCCOc2ccc(Cl)cc2)nnc1-c1cccs1,29*,-18,17,-2,-20,9,31*
c1ccc(OCCSc2nnnn2-c2ccccc2)cc1,31*,-24,22,-3,-19,10,35*
CCN(CC)S(=O)(=O)c1ccc(NC(=O)Nc2cccc(C(F)(F)F)c2)cc1,27*,6,12,1,35*,41*,57*
CCc1nc2ccc(C(=O)N(C)Cc3ccco3)cn2c1N(CC)C(=O)NCCc1ccccc1,·,·,·,-2,·,·,·
Cc1cc(-c2ccc(C(C)C)c(S(=O)(=O)N3CCN(c4ccccc4)CC3)c2)on1,27*,-23,14,0,-15,30*,40*
COc1cc2c(cc1OC)CN(C(=O)CN1CCN(S(=O)(=O)c3ccccc3Br)CC1)CC2,2,-31,-1,0,-25,·,·
CCOC(=O)C1=CCC(c2ccc([N+](=O)[O-])cc2)N(S(=O)(=O)c2ccc(C)cc2)C1 (stereo not drawn),·,·,·,-5,·,·,·
SMILES,GPR7 antag,OX1R antag-1,OX1R antag-2,GalR3 antag,CHO parental Ca,GPR7 antag conf,MCHR1 antag
O=c1[nH][nH]c(=S)n1C1CCCCC1,-3,-3,7,·,-8,·,·
COc1ccc2cc3cc(C(=O)NCc4cccs4)oc3nc2c1,2,0,22,-3,0,·,·
Cc1ccc(C)c(NC(=S)NCCN(C2CCCCC2)C2CCCC2)c1,46*,-34,17,1,-26,44*,36*
CN1C2CCC1/C(=C\c1ccccc1F)C(=O)/C2=C/c1ccccc1F,28*,-1,1,-2,-11,22,34*
CCOC(=O)Cn1c(=N)n(CCOc2cccc(C)c2)c2ccccc21,21,-8,-5,-4,1,·,·
Cc1cc([N+](=O)[O-])nn1CC(=O)Nc1c(C)n(C)n(-c2ccccc2)c1=O,31*,-19,29,-5,-14,-2,1
C=CCN(CC=C)C[C@@H]1CSCCS(=O)(=O)N1,·,·,·,-3,·,·,·
COc1ccc(-c2cc3nc(-c4ccccc4)cc(N4CCN(C(=O)c5ccoc5)CC4)n3n2)cc1,·,·,·,-6,·,·,·
CC1CCc2c(nc3sc4c(c3c2N)CCCC4)C1 (stereo not drawn),22*,-13,19,-5,-19,21,20
CN(CC(=O)Nc1ccccc1Br)C(=O)CCc1ccccc1,23*,1,17,-1,-2,2,-9
CCOc1ccc(NS(=O)(=O)c2ccc(C(=O)NCC3(N4CCCCC4)CCCCC3)cc2)cc1,58*,20,2,2,7,21,34*
CSc1nc(N)nc(SCC(=O)Nc2cccc(F)c2)c1C#N,26*,16,39,6,62*,20,64*
O=[N+]([O-])c1cccc(S(=O)(=O)NCC2CC3CCC2C3)c1 (stereo not drawn),38*,-22,-6,-11,-4,-2,-9
Cc1noc(C)c1COc1ccc(C(=O)OCC(N)=O)cc1,-1,-13,8,-6,-4,·,·
CN(C(=O)c1cccc(NC(=O)Cc2ccc(NC(=O)C3CCCN(C(=O)C4CC4)C3)cc2)c1)C1CCCCC1 (stereo not drawn),·,·,·,6,·,·,·
COc1ccc(Cl)cc1C(=O)Nc1ccc(NC(C)=O)cc1,-5,3,29,3,0,·,·
O=C(O)CC(NC(=O)C1c2ccccc2Oc2ccccc21)c1ccc(Cl)cc1 (stereo not drawn),35*,-21,15,1,-11,3,4
CC(=O)NC(C)(c1ccccc1)c1nc(-c2cccc(C(F)(F)F)c2)cs1 (stereo not drawn),·,·,·,-5,·,·,·
COc1cc(NC(=O)COc2ccc(-n3ccnc3)cc2)cc(OC)c1,-1,-10,8,-4,0,·,·
CNS(=O)(=O)c1ccc2c3c(cccc13)C(=O)N2,-16,·,·,-7,·,·,·
Cc1ccc(CC(=O)Nc2ccncc2)cc1,33*,-3,12,-2,22,2,40*
